Source: PubChem (Sanford-Burnham Center for Chemical Genomics)
The list is not random: actives were taken first. Their share in the collection is about 1.9%.
CCR6 antag: CCR6 receptor antagonists, primary screen, cell-based, CHO-K1, luminescence, beta-arrestin, uHTS; inhibition, % at 20 µM; CHO-K1 CCR6 PathHunter beta-arrestin, CCL20-stimulated; 340,000 tested, 0.49% active; C-C chemokine receptor type 6 (Homo sapiens), P51684;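 active means compounds whose inhibition of the agonist-driven luminescence signal at 20 µM reaches about 50%, limit read from the data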;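 further: cells stimulated with CCL20 at 14 nM final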
Target sequence (P51684 whole entry, looked up): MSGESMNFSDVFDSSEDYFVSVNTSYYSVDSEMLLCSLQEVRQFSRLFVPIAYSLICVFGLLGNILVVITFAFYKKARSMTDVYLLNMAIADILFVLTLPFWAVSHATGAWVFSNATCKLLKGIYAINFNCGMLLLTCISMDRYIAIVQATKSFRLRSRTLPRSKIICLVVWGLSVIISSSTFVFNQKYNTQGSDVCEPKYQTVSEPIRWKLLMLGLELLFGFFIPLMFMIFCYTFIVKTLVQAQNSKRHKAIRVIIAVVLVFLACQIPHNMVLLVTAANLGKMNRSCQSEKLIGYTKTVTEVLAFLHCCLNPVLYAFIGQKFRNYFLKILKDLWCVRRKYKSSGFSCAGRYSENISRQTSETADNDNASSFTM
APJ ag: agonists of human apelin receptor APJ, primary screen, CHO-K1 cells, PathHunter beta-arrestin, luminescence; 330,000 tested, 0.11% active; AID 2520, 2010; 0% DMSO wells, 100% apelin; P35414; activation, % at 20 µM;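 active means activation more than six SD over the plate average, tested at 20 µM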
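Assay system – PathHunter CHO-K1 APJ (AGTRL-1) beta-arrestin reporter cells · Compound – one dose, 20 µM compound, 1% DMSO · Timing – compound 90 min 25 °C, reagent 1 h · Measured by – luminescence from split beta-galactosidase complementation, Galacton Star/Emerald II substrate · Measure – beta-arrestin recruitment to APJ as agonist activity, luminescent signal · Benchmarks – DMSO vs Apelin-13 10 nM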
CXCR6 block: CXCR6 receptor inhibitors, primary screen, cell-based, beta-arrestin, luminescence, CHO-K1 PathHunter, 1536-well | 360,000 tested, 0.36% active | inhibition, % at 20 µM; in the data active means inhibition above about 34%, passing the limit was not always enough;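 further: antagonist mode with CXCL16 agonist at 10 nM final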
Target sequence (O00574 whole entry, looked up): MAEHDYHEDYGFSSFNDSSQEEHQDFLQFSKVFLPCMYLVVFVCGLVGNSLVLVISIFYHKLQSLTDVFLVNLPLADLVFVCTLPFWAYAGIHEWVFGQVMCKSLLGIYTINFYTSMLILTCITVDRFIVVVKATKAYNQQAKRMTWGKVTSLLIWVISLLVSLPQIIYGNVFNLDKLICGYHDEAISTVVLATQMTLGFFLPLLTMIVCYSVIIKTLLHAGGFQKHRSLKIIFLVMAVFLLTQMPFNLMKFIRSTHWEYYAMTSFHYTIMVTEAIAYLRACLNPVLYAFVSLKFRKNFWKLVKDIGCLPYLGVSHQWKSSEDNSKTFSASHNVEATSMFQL
EBI2 antag: EBI2 receptor antagonists, beta-arrestin recruitment, primary screen, cell-based, luminescence, 7a,25-OHC stimulation, uHTS; 360,000 tested, 0.81% active; 7a,25-OHC stimulated; inhibition, % at 5 µM; AID 651636, 2012; in the data active means inhibition above about 38%;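 further: enzyme fragment complementation signal reports receptor beta-arrestin coupling in cells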
TAG inh: inhibitors of triacylglycerol accumulation, primary screen, cell-based, uHTS, fluorescence, H9c2. H9c2 cells, Nile Red lipid (TAG) fluorescence; cells loaded with 200 µM oleic acid. inhibition, % at 12.5 µM. 230,000 tested, 0.66% active;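 active means pattern-corrected inhibition of lipid staining of at least 50% with the nuclear-stain viability signal not falling by more than 50%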
APJ antag: antagonists of human apelin receptor APJ, primary screen, CHO-K1 cells, beta-arrestin complementation, luminescence | P35414 | inhibition, % at 20 µM | 330,000 tested, 0.32% active | AID 2521, 2010;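 active means inhibition above about 40% at 20 µM, limit read from the data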;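 further: cells challenged with 10 nM apelin-13 agonist together with compound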
Large screens that a line does not name were inactive.

O=C(NCC(c1ccco1)N1CCCC1)c1ccc(Cl)c(S(=O)(=O)N2CCc3ccccc32)c1 (centres undefined)	none
O=[N+]([O-])c1ccc(NN=Cc2ccc(O)cc2O)nc1	CCR6 antag 63 (no result: APJ ag, APJ antag)
O=C(NCC(=O)N(c1cccc(F)c1)C(C(=O)NC1CCCC1)c1cccnc1)c1cccs1 (centres undefined)	none
CC(=O)c1ccc(-c2ccc(C(=O)NCC(c3ccc(F)cc3)N3CCOCC3)o2)cc1 (centres undefined)	none
COc1ccc(C2NCCc3c2[nH]c2ccccc32)cc1COc1ccc(F)cc1 (centres undefined)	TAG inh 114.8
COc1ccccc1CCC(=O)OCC(=O)Nc1cc(C)nn1-c1ccccc1	none
CC(C)(C)c1ccc(C(=O)N2CCC(C(=O)c3ccccc3)CC2)cc1	none (no result: TAG inh)
CC(C)CCNC(=O)C(=O)Nc1ccc2c(c1)N(S(=O)(=O)c1cccs1)CCC2	none
O=C(N/N=C/c1cc([N+](=O)[O-])ccc1O)C12CC3CC(CC(C3)C1)C2	CCR6 antag 71, EBI2 antag 79
CN(CCO)c1ccc(C=NNc2ccc([N+](=O)[O-])cc2S(=O)(=O)Nc2ccccc2C(=O)O)cc1	CCR6 antag 62
CCC(C)NC(=O)C1CCN(C(=O)c2ccccc2)CC1 (centres undefined)	none (no result: TAG inh)
O=[N+]([O-])c1ccc(-c2cnc3ccccc3n2)cc1	none
CN(C)c1ccc(Cc2cc3c(O)ccc(O)c3cc(Cc3ccc(N(C)C)cc3)c2=O)cc1	CXCR6 block 34 (no result: CCR6 antag, APJ ag, APJ antag)
Cc1ccc(S(=O)(=O)N2CCCCC2)cc1NC(=O)Cn1ncc(Cl)c(Cl)c1=O	EBI2 antag 63
O=[N+]([O-])c1ccc(-c2c(O)c3ccccc3c3nc4ccccc4nc23)cc1	CCR6 antag 76 (no result: TAG inh)
COc1ccc(-c2sc3ccc(N4CCOCC4)cc3c2C#CCO)cc1	none
O=C1NC(=S)S/C1=C\C=C\c1ccc([N+](=O)[O-])o1	CCR6 antag 61, TAG inh 51 (no result: APJ ag, APJ antag)
O=[N+]([O-])c1ccc(N/N=C\c2cccn2-c2ccccc2)nc1	TAG inh 56
CC[C@@H]1[C@H]2CCCC(=O)N3CC[C@@H](C[C@@H]1OC(=O)Nc1ccccc1)[C@@H]23	none (no result: TAG inh)
Cc1ccc2nc(-c3ccc(NC(=S)NC4CC(C)(C)NC(C)(C)C4)cc3)sc2c1	TAG inh 53
COc1cc(-c2nc(-c3ccc(NC(=O)c4ccc5c(c4)OCO5)cc3)no2)cc(OC)c1OC	TAG inh 92.8
Oc1ccc2ccccc2c1N=Nc1ccc(F)cc1	TAG inh 57.8
Cc1ccc(NC(=O)C/C(N)=N/OC(=O)Nc2cccc(C)c2)cc1	none
COc1ccc(C(=O)N2CCC(O)(c3ccc(F)cc3)CC2)cc1OC	none
O=C1CC(=O)OC(c2ccc([N+](=O)[O-])cc2)O1	CXCR6 block 50.0 (no result: CCR6 antag, APJ ag, APJ antag)
CCOc1cc(/C=C2\SC(=S)N(NC(=O)c3cccnc3)C2=O)ccc1O	APJ antag 44.1 (no result: TAG inh)
Cn1nnnc1Sc1ncnc2scc(-c3cccc(Br)c3)c12	TAG inh 67.5
CCCC(=O)N1CCN(c2ccc([N+](=O)[O-])cc2Cl)CC1	none (no result: TAG inh)
CCCN1CCC(=O)N(CCOc2ccccc2)CC1	none
CCCCCc1cc(=O)oc2c(C(CCN3CCCCC3)c3cc(OC)c(OC)c(OC)c3)c(OC)cc(OC)c12 (centres undefined)	TAG inh 80
Cc1ccc(S(=O)(=O)N2C[C@H]3N(C(=O)OC(C)C)N(C(=O)OC(C)C)C[C@H](OC(=O)Nc4cccs4)[C@@]3(O)C2)cc1	none (no result: CCR6 antag, APJ ag, APJ antag)
COc1ccc(C2=CC(=O)CC(c3ccc(F)cc3)C2)cc1 (centres undefined)	none
Cc1cc(Br)ccc1NC(=O)CNC(=O)Cn1ncc(Cl)c(Cl)c1=O	TAG inh 56
Cc1c(/C=N/Nc2nc3ccccc3[nH]2)c2ccccc2n1C	TAG inh 61.9
Cc1ccc(NC(=S)NNc2ccc([N+](=O)[O-])cc2S(=O)(=O)Nc2ccccc2C(=O)O)cc1C	CCR6 antag 68 (no result: APJ ag, TAG inh, APJ antag)
CC(=O)c1ccccc1OCC(O)CN1CCN(CCN2C(=O)c3cccc4cccc(c34)C2=O)CC1 (centres undefined)	none
CCN(CC)CCNC1=NCCn2c1cc1cc(OC)ccc12	none
CC1(C)Cc2c(ccc3ccccc23)/C(=C/C(=O)N2CCCCC2)N1	CCR6 antag 64.3
COc1cc(/C=C2\SC(=S)N(Nc3ccccc3)C2=O)cc(OC)c1OC	CCR6 antag 50.6
Cc1csc(C(C)N(C)C(=O)c2ccc(OC3CCN(Cc4ccccn4)CC3)cc2)n1 (centres undefined)	none
OC1(c2ccccc2F)CCN(Cc2nnnn2Cc2ccc(F)cc2)CC1	none
Cc1nn(Cc2c(Cl)cccc2Cl)c(C)c1NC(=O)c1cn(-c2ccccc2)nc1-c1ccccc1	TAG inh 50.4
CNC(=S)Nc1ccc(OCc2ccccc2)cc1	none
COc1ccc(C(=O)/C=C/C(=O)N(CC(=O)NC2CCCCC2)Cc2cccs2)c(O)c1	CCR6 antag 92.3, CXCR6 block 72.3
Cc1ccc(-n2ncc(Br)c(Br)c2=O)cc1	TAG inh 66.1 (no result: APJ ag, APJ antag)
O=c1c(Br)c(Br)cnn1-c1ccccc1	TAG inh 90.1 (no result: APJ ag, APJ antag)
CS(=O)(=O)c1ccc(C(=O)OCC(=O)NC23CC4CC(CC(C4)C2)C3)cc1[N+](=O)[O-]	EBI2 antag 65 (no result: TAG inh)
Cc1nc(NNC(=O)c2ccc([N+](=O)[O-])cc2)cc(-c2ccccc2)n1	CCR6 antag 58.2 (no result: TAG inh)
CS(=O)(=O)c1sc(C#N)c2c1C(=O)CC(c1ccccc1)C2 (centres undefined)	CCR6 antag 92, CXCR6 block 91, EBI2 antag 66, TAG inh 93, APJ antag 84
CCOc1ccc2nc(NC(=O)CN3CCN(CC)CC3)sc2c1	none (no result: TAG inh)
O=C(N/N=C/c1ccccc1O)c1cccc(C(F)(F)F)c1	EBI2 antag 59 (no result: TAG inh)
CC(C)N(C(=O)N1CCN(c2ccnc3cc(Cl)ccc23)CC1)C(C)C	none (no result: TAG inh)
CCOC(=O)c1c(CSC(=N)N)n(-c2ccc(C)cc2)c2cc(Br)c(OC(C)=O)cc12	TAG inh 74.4
Cc1ccc(OCC(=O)N(C)CC(=O)Nc2cccc(F)c2)cc1	none
Cc1noc(/C=C/c2ccco2)c1S(=O)(=O)N1CCC(C(=O)NCc2ccco2)CC1	none (no result: TAG inh)
O=C(NCc1ccncc1)C1CCN(S(=O)(=O)c2ccc(F)cc2)CC1	none (no result: TAG inh)
COc1ccc(N2CC(C(=O)N/N=C/c3cc([N+](=O)[O-])ccc3O)CC2=O)cc1 (centres undefined)	CCR6 antag 56
